Rows were chosen to be rich in hits. Some 2.3% of all compounds tested hit in one or more screens of this group.
NR2F2 inh: inhibitors of human COUP-TFII (NR2F2). 0.7% of 370,000 active. HEK293T NGFI-A luciferase reporter, luminescence. P24468. inhibition, % at 8.6 µM. AID 686940;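 active = inhibition above a per-plate cutoff, mean inhibition of test wells between control levels plus 3 SD, cut at about 38% in these data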;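 also: cells cotransfected with COUP-TFII expression vector driving the NGFI-A reporter; 0% = median of COUP-TF2 test wells and 100% = reporter-only cells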
NR2E3 ag-1: agonists of human NR2E3 nuclear receptor | Q9Y5X4 | CHO-S Gal4-NCOR/VP16-NR2E3 two-hybrid, luciferase | 0.35% of 360,000 active | inhibition of corepressor binding, % at 3.98 µM;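 active = inhibition above the mean of all tested compounds plus 3 SD, cut at about 70% in these data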;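 also: 0% = DMSO with NR2E3 transfected cells and 100% = cells lacking NR2E3 construct; higher means lower luciferase signal from less NR2E3 corepressor binding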
CHT allo act: human CHT allosteric activation. B-score at 10 µM. 0.49% of 310,000 active. AID 488977. CHT-expressing cells, membrane potential dye, choline EC20; active compounds read high; LV-AA mutant CHT in HEK293 cells;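 active = initial fluorescence not abnormally high and integrated response B-score, plate-corrected, over 3 SD above library mean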
Target sequence (Q9GZV3 whole entry, looked up): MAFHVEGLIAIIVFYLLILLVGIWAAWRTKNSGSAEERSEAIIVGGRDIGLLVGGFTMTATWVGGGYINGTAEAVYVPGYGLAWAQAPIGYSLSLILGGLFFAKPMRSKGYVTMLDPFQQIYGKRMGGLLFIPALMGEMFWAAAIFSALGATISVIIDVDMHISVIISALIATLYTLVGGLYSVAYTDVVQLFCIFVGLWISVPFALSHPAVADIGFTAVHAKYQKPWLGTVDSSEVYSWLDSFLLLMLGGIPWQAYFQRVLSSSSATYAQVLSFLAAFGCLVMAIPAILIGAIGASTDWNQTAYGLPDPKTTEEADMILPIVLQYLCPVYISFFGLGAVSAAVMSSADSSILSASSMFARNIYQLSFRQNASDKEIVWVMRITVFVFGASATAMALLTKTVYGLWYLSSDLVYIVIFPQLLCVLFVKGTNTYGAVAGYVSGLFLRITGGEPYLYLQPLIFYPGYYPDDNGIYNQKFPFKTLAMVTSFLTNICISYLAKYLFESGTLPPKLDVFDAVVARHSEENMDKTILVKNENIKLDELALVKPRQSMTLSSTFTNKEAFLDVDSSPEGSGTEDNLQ
NR2E3 ag-2: agonists of human nuclear receptor NR2E3. inhibition of corepressor binding, % at 4.78 µM. AID 2300. GST-NR2E3/biotin-RetCOR TR-FRET, 1536-well. Q9Y5X4. 0.12% of 320,000 active;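 active = percent inhibition above the cutoff of mean plus 3 SD of all tested compounds, set per screening campaign, cut at about 20% in these data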;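 also: 0% = DMSO wells and 100% = biotin wells as full block of FRET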
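Test system – NR2E3–RetCOR corepressor complex · Quantity – NR2E3 fusion 1.35 nM · Buffer or medium – Tris pH 7.5 · Incubation – Compound–protein incubation for 5 h at 4 °C · Technique – TR-FRET, Eu(K)-anti-GST donor, streptavidin-D2 acceptor, ex 340, em 617/671 nm · Evaluation – percent inhibition of 671/617 nm emission ratio versus biotin and DMSO controls · Plate – 1536-well format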
CHT block: inhibits the human high affinity choline transporter. 0.86% of 310,000 active. CHT-expressing cells, membrane potential dye, choline response; active compounds read low. B-score at 10 µM. AID 488975;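 active = B-score over 3 SD under the library average, and starting fluorescence ratio not unusually high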;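 also: choline stimulus applied at its EC90 after an EC20 pre-addition; B-score computed on integrated fluorescence ratio after choline addition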
GalR3 antagonist: antagonists of human GalR3 | HEK293 GalR3-CNG cAMP membrane potential fluorescence; galR3 body fused to GalR1 C-terminus | inhibition, % at 3 µM | 0.44% of 360,000 active;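 active = inhibition above the screen-wide average plus 3 SD, cut at about 13% in these data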;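 also: forskolin and galanin both at EC90 stimulate the cells; cAMP rise reported by CNG channel membrane potential dye signal; 0% = forskolin plus galanin with DMSO and 100% = forskolin alone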
GalR3 conf: confirmation of human galanin receptor 3 antagonists | HEK293 GalR3 CNG cAMP biosensor, membrane potential fluorescence; galR3 fused to GalR1 carboxy tail; challenged with forskolin and galanin at EC90 | inhibition, % at 3 µM | 59% of 1,600 active | shares compounds with GalR3 antagonist;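 active = inhibition above the primary screen's cutoff, the mean inhibition of all screened compounds plus 3 SD, cut at about 13% in these data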;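 also: 0% = forskolin plus galanin and 100% = forskolin alone with DMSO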
HEK-CNG parental: parental cell agonism counter-screen for GalR3 antagonists. shares compounds with GalR3 antagonist. HEK293-CNG parental cells, cAMP membrane potential fluorescence; normalised: DMSO wells 0%, forskolin wells 100%. activation, % at 3 µM. 10% of 1,600 active. AID 652268; in the data active = activation above about 1.3%
* marks the source's active call; other numbers are inactive results.

Results for Cc1cc(C(=O)O[C@@H]2CCC[C@@]3(C(=O)N(Cc4ccccc4)c4ccccc43)[C@H]2NC(=O)CCc2ccccc2)no1 ?
NR2F2 inh: -5

What do the screens show for `COc1ccc(-c2nc3cc(NC(=O)Cc4ccc(OC)c(OC)c4)ccc3o2)cc1`?
NR2F2 inh: 28; NR2E3 ag-1: 11; CHT allo act: inactive; NR2E3 ag-2: -1; CHT block: inactive; GalR3 antagonist: 38*; GalR3 conf: 11; HEK-CNG parental: 0

How did COc1cccc2c1C(=O)c1c(O)c3c(c(O)c1C2=O)C[C@@](O)(C(=O)CO)C[C@@H]3O[C@H]1C[C@H](N)[C@H](O)[C@H](C)O1 do in these assays?
NR2F2 inh: -8; NR2E3 ag-1: -71; CHT allo act: inactive; NR2E3 ag-2: 1; CHT block: inactive; GalR3 antagonist: -6

Results for CCN(CC(O)c1cccc(O)c1)C(=O)C12CC3CC(CC(C3)C1)C2 (stereo not given) ?
NR2F2 inh: -32; NR2E3 ag-1: -11; CHT allo act: inactive; NR2E3 ag-2: -3; CHT block: inactive; GalR3 antagonist: 17*; GalR3 conf: 57*; HEK-CNG parental: 2.0*

What do the screens show for `CCCCNS(=O)(=O)/C=C/c1ccc(OC)cc1CNC(=O)OC(C)(C)C`?
NR2F2 inh: 13

Results for COc1cc([N+](=O)[O-])cc(/C=N/NC(=O)c2cccnc2)c1O ?
NR2F2 inh: -1; NR2E3 ag-1: -7; CHT allo act: inactive; NR2E3 ag-2: -2; CHT block: inactive; GalR3 antagonist: 54*; GalR3 conf: 7; HEK-CNG parental: 0

How did O=c1c2ccccc2n(Cc2ccno2)n1[C@@H](Cc1ccccc1)Cn1cc(-c2ccc(-c3ccccc3)cc2)nn1 do in these assays?
NR2F2 inh: 18

Results for COn1c(-c2ccc(Cl)cc2)nc2ccc(Cl)cc21 ?
NR2F2 inh: -21; NR2E3 ag-1: -39; CHT allo act: inactive; NR2E3 ag-2: 0; CHT block: inactive; GalR3 antagonist: -7

Results for COC(=O)C1CN(Cc2cn(Cc3ccc(F)cc3)nn2)CCS(=O)(=O)N1Cc1ccc(C)cc1 (stereo not given) ?
NR2F2 inh: 12

What do the screens show for `COCO[C@@H]1CC(CO)=C[C@H]2OCO[C@H]21`?
NR2F2 inh: 23

Results for COc1ccc(Cn2c(NC(=O)c3ccccc3)nc(Cc3ccccc3)c2-c2ccccc2)cc1 ?
NR2F2 inh: -18

What do the screens show for `Cc1ccc(OCC(C)CN2CCC(C(O)(c3ccccc3)c3ccccc3)CC2)cc1` (stereo not given)?
NR2F2 inh: 6

Results for Cc1ccc(CN2C(=O)CCC2C(=O)NCCCN2CCC(C)CC2)cc1 (stereo not given) ?
NR2F2 inh: 9; NR2E3 ag-1: 13; GalR3 conf: 10; HEK-CNG parental: 0

What do the screens show for `CN(Cc1ccc(F)cc1)C(=O)c1cccc2c1C(=O)N(Cc1cccnc1)C2`?
NR2F2 inh: 3

Results for O=S(=O)(c1ccccc1)c1ncc(C(F)(F)F)cc1Cl ?
NR2F2 inh: -12; NR2E3 ag-1: 17; GalR3 antagonist: 15*; GalR3 conf: 24*; HEK-CNG parental: 1

Results for CC(C)=CCc1c2c(c3occ(-c4ccc(O)cc4)c(=O)c3c1O)C=CC(C)(C)O2 ?
NR2F2 inh: -1; NR2E3 ag-1: -21; CHT allo act: inactive; NR2E3 ag-2: 5; CHT block: inactive; GalR3 antagonist: 20*; GalR3 conf: 24*; HEK-CNG parental: 0

Results for Cc1cc(Nc2cccc(Cl)c2Cl)n2ncnc2n1 ?
NR2F2 inh: -17; NR2E3 ag-1: 8; CHT allo act: inactive; CHT block: inactive; GalR3 antagonist: -12

Results for c1ccc(-c2ncc(CSc3nncn3-c3ccccc3)s2)cc1 ?
NR2F2 inh: -4; NR2E3 ag-1: -8; CHT allo act: inactive; NR2E3 ag-2: 0; CHT block: inactive; GalR3 antagonist: 0

Results for CCOc1cccc(C2C(C(=O)c3ccco3)=C(O)C(=O)N2c2nnc(C)s2)c1 (stereo not given) ?
NR2F2 inh: -8; NR2E3 ag-1: -39; NR2E3 ag-2: 5; GalR3 antagonist: 22*; GalR3 conf: 2; HEK-CNG parental: 0

Results for N#Cc1ccc(Cn2ccc3ccc(-c4ccc5ccn(C(=O)C6CCC6)c5c4)cc32)cc1 ?
NR2F2 inh: 8

What do the screens show for `CC(C)=CCOc1ccc([C@@H]2COc3c(ccc4c3C=CC(C)(C)O4)C2)c(O)c1`?
NR2F2 inh: 20; NR2E3 ag-1: 31; CHT allo act: inactive; NR2E3 ag-2: -1; CHT block: inactive; GalR3 antagonist: 19*; GalR3 conf: 18*; HEK-CNG parental: 22*

Results for CC(=O)Nc1ccc(OCC(O)Cn2c3ccccc3c3ccccc32)c(C)c1 (stereo not given) ?
NR2F2 inh: 29; NR2E3 ag-1: -33; CHT allo act: inactive; NR2E3 ag-2: 1; CHT block: inactive; GalR3 antagonist: 15*; GalR3 conf: 41*; HEK-CNG parental: -2

Results for COc1cccc(C=NNC(=O)CSc2nc3ccccc3[nH]2)c1O ?
NR2F2 inh: -2

Results for O=C(CCN1C(=O)S/C(=C\C=C\c2ccccc2)C1=O)Nc1ccc(O)cc1 ?
NR2F2 inh: -17; NR2E3 ag-1: -12; CHT allo act: inactive; NR2E3 ag-2: -1; CHT block: inactive; GalR3 antagonist: -6

What do the screens show for `CC(=O)Nc1ccc(S(=O)(=O)Oc2ccc(N3C(=O)C4CCCCC4C3=O)cc2)cc1` (stereo not given)?
NR2F2 inh: 34; NR2E3 ag-1: 39; CHT allo act: inactive; NR2E3 ag-2: 1; CHT block: inactive; GalR3 antagonist: 42*; GalR3 conf: 39*; HEK-CNG parental: -1

Results for COc1ccc(O)c(C(=O)c2cnc3nc4ccccc4n3c2)c1 ?
NR2F2 inh: 16; NR2E3 ag-1: -69; CHT allo act: inactive; NR2E3 ag-2: 1; CHT block: inactive; GalR3 antagonist: 22*; GalR3 conf: 18*; HEK-CNG parental: 1

How did N#CC1=C(N)Oc2n[nH]c(-c3ccccc3)c2C1c1cccc(OC(=O)N2CCOCC2)c1 (stereo not given) do in these assays?
NR2F2 inh: 4; NR2E3 ag-1: 6; CHT allo act: inactive; NR2E3 ag-2: 4; CHT block: inactive; GalR3 antagonist: 28*; GalR3 conf: 5; HEK-CNG parental: 1

High-throughput results: PubChem, several laboratories
